This note sets out measurements from ChEMBL document CHEMBL1141702 (Bioorg Med Chem Lett, 2008).

The target of assay [1] is Sigma non-opioid intracellular receptor 1 (Cavia porcellus, UniProt Q60492). Description: Displacement of [3H](+)-pentazocine from sigma 1 receptor in guinea pig brain membrane. Format: cell membranes. In short, it runs like this: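 Tissue was previously frozen guinea pig brain minus cerebellum, incubated 120 min at 25 °C. Ki values derived from competition binding.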

Assay [2] deals with Sodium-dependent serotonin transporter (Rattus norvegicus, UniProt P31652). As to the kind of experiment: Displacement of [3H]citalopram from SERT in rat brain stem membrane. Format: cell membranes. In short, it runs like this: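 [³H]Citalopram binding in previously frozen rat brain stem, buffer 50 mM Tris, 5 mM KCl, 120 mM NaCl. Incubation 60 min at 25 °C. Ki values derived from competition binding.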
Sodium-dependent serotonin transporter, sequence (P31652 whole entry): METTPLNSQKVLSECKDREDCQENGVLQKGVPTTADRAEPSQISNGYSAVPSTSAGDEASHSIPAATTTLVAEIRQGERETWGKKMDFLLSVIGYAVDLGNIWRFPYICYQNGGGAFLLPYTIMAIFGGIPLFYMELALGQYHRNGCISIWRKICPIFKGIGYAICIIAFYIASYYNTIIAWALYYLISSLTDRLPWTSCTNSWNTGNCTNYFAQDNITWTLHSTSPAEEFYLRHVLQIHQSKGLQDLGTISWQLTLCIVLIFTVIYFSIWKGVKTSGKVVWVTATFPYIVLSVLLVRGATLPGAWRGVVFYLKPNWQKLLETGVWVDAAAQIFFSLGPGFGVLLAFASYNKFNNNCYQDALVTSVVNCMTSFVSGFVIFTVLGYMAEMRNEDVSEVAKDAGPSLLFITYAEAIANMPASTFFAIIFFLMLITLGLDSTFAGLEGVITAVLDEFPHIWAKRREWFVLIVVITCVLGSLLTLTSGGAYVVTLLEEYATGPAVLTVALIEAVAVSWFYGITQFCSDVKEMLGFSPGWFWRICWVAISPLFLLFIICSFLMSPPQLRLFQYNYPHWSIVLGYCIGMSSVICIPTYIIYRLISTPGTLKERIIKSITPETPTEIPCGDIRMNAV

For assay [3], the target named is Sodium-dependent dopamine transporter (Rattus norvegicus, UniProt P23977). Description: Displacement of [3H]WIN-35428 from DAT in rat striatum membrane. The class given is cell membranes.
Sodium-dependent dopamine transporter, sequence (P23977 whole entry): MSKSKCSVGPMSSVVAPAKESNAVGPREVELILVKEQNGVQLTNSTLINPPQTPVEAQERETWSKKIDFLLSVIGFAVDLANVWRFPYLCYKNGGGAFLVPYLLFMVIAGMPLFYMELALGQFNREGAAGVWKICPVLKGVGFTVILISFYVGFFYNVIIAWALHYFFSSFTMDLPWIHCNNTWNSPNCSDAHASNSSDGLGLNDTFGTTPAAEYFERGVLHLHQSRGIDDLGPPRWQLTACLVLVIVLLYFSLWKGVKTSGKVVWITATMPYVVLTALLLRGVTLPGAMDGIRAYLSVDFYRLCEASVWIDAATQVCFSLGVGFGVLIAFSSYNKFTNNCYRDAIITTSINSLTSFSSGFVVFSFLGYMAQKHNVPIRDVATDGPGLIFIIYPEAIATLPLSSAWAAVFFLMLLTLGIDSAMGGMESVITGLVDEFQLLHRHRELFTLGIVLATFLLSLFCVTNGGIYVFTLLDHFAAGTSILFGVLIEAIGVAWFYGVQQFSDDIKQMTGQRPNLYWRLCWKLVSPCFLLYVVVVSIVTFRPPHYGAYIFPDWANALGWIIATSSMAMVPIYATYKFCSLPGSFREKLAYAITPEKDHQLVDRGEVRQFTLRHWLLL
The next assay has as its target Transporter (Rattus norvegicus, UniProt Q63380). Description: Displacement of [3H]nisoxetine from NET in rat frontal cortex membrane. Format: cell membranes. In short, it runs like this:
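Assay used previously frozen rat frontal cortex with [³H]nisoxetine in 50 mM Tris, 5 mM KCl, 120 mM NaCl buffer. Incubated 180 min on ice. Ki values derived from competition binding.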

Assay [4] is filed under the species Rattus norvegicus. As to the kind of experiment: Selectivity ratio of Ki for rat brain stem SERT to Ki for rat striatum DAT. The class given is tissue-based.
A short description of assay [5]: Selectivity ratio of Ki for rat brain stem SERT to Ki for guinea pig brain sigma 1 receptor.
For assay [6], the species on record is Rattus norvegicus. Description: Selectivity ratio of Ki for rat brain stem SERT to Ki for rat frontal cortex NET. The class given is tissue-based.

Usually Ki stands for a measure of affinity in units of concentration, obtained from inhibition or displacement. A high value points to a looser hold on the target.

Transporter, sequence (Q63380 whole entry): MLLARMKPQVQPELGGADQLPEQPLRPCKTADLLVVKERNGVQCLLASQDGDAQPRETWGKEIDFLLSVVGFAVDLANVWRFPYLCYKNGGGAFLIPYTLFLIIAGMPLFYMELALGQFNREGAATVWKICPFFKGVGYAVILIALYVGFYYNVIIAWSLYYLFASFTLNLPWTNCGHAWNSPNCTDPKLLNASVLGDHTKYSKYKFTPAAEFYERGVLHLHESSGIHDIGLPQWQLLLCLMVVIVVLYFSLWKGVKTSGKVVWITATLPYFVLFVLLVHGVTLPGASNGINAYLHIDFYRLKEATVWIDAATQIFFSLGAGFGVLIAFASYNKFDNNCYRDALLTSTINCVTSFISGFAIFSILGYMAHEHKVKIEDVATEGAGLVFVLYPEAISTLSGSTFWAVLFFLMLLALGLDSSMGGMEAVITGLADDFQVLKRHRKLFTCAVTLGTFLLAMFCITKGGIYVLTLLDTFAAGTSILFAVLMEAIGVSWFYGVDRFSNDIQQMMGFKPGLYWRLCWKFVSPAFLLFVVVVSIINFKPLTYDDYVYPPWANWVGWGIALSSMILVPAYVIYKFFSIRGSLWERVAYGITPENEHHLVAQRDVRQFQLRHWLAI
Sigma non-opioid intracellular receptor 1, sequence (Q60492 whole entry): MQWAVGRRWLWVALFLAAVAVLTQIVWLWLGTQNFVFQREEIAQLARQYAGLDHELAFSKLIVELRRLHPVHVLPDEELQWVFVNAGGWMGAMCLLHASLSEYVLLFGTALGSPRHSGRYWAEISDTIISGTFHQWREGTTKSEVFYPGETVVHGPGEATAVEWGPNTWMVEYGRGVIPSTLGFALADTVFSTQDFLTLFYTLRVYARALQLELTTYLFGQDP

Take `O=C(CCc1ccccc1)OC(CCN1CCN(CCCN(c2ccc(F)cc2)c2ccc(F)cc2)CC1)c1ccccc1` (stereo not given): the inhibition constant Ki in assay [1] turned out to be 235 nM; in assay [2] it was 1300 nM; in assay [3] it was 36.6 nM.

Turning to `C=CC(=O)OC(CCN1CCN(CCCN(c2ccc(F)cc2)c2ccc(F)cc2)CC1)c1ccccc1` (stereo not given), the inhibitory constant (Ki) in assay [1] was found to be 87.3 nM; in assay [2] it was 318 nM; on Transporter, 1950 nM; in assay [3], 6.71 nM.

`O[C@H](Cc1ccccc1)CN1CCN(CCCN(c2ccc(F)cc2)c2ccc(F)cc2)CC1`: the Ki in assay [1] is 33.4 nM; in assay [2], 521 nM; on Transporter, 2110 nM; in assay [3], 5.36 nM.

With `O=C(Cc1ccccc1)O[C@@H](Cc1ccccc1)CN1CCN(CCCN(c2ccc(F)cc2)c2ccc(F)cc2)CC1`, the Ratio Ki worked out at 282 in the assay listed under Rattus norvegicus [4], 13 in assay [5] and 243 in the assay filed under Rattus norvegicus [6]. Besides, the inhibitory constant (Ki) is 87.4 nM in assay [1], 1950 nM in assay [2], 1680 nM at Transporter and 6.92 nM in assay [3].

In the case of `O=C(CCCc1ccccc1)OC(CCN1CCN(CCCN(c2ccc(F)cc2)c2ccc(F)cc2)CC1)c1ccccc1` (stereo not given), the inhibition constant (Ki) is 246 nM in assay [1], 2190 nM in assay [2], above 10000 nM on Transporter and 51.3 nM in assay [3].

`CCC(=O)OC(CCN1CCN(CCCN(c2ccc(F)cc2)c2ccc(F)cc2)CC1)c1ccccc1` (stereo not given): the Ratio Ki in the assay filed under Rattus norvegicus [4] worked out at 49; in assay [5], 14; in the assay filed under Rattus norvegicus [6] it was 269. Besides, the Ki in assay [1] is 76 nM; in assay [2] it was 273 nM; on Transporter, 1500 nM; in assay [3] it was 5.57 nM.

With `O[C@@H](Cc1ccccc1)CN1CCN(CCCN(c2ccc(F)cc2)c2ccc(F)cc2)CC1`, the Ki in assay [1] stood at 28.1 nM; in assay [2] it was 779 nM; on Transporter, 766 nM; in assay [3], 1.72 nM.

Turning to `CC(C)C(=O)OC(CCN1CCN(CCCN(c2ccc(F)cc2)c2ccc(F)cc2)CC1)c1ccccc1` (stereo not given), the values for the inhibition constant (Ki) in assay [1], in assay [2] and in assay [3] were 88.3 nM, 543 nM and 9.36 nM, respectively.

`CCCC(=O)O[C@@H](Cc1ccccc1)CN1CCN(CCCN(c2ccc(F)cc2)c2ccc(F)cc2)CC1`: the Ki in assay [1] stood at 292 nM; in assay [2] it was 1680 nM; in assay [3], 33.5 nM.

Turning to `CCC(=O)O[C@@H](Cc1ccccc1)CN1CCN(CCCN(c2ccc(F)cc2)c2ccc(F)cc2)CC1`, the results for the Ki in assay [1], in assay [2] and in assay [3] were 81.8 nM, 1040 nM and 15.1 nM, respectively.

On to `O=C(Cc1ccccc1)OC(CCN1CCN(CCCN(c2ccc(F)cc2)c2ccc(F)cc2)CC1)c1ccccc1` (stereo not given), for which the Ratio Ki stood at 83 in the assay filed under Rattus norvegicus [4], 9 in assay [5] and 184 in the assay listed under Rattus norvegicus [6]. Further, the inhibition constant (Ki) was determined as 135 nM in assay [1], 1230 nM in assay [2], 2740 nM on Transporter and 14.9 nM in assay [3].

Turning to `C=CC(=O)O[C@@H](Cc1ccccc1)CN1CCN(CCCN(c2ccc(F)cc2)c2ccc(F)cc2)CC1`, the Ki turned out to be 45.5 nM in assay [1], 660 nM in assay [2], 810 nM at Transporter and 3.26 nM in assay [3].

Turning to `CC(=O)OC(CCN1CCN(CCCN(c2ccc(F)cc2)c2ccc(F)cc2)CC1)c1ccccc1` (stereo not given), the inhibitory constant (Ki) in assay [1] was found to be 56.6 nM; in assay [2], 204 nM; at Transporter, 990 nM; in assay [3], 4.28 nM.

`Fc1ccc(C(OCCN2CCN(CCCc3ccccc3)CC2)c2ccc(F)cc2)cc1` [VANOXERINE]: the affinity in assay [1], expressed as Ki, was 50.8 nM. In other words, the double-digit nanomolar range.

In assay [3], `OC(CCN1CCN(CCCN(c2ccc(F)cc2)c2ccc(F)cc2)CC1)c1ccccc1` (racemic) displayed a Ki of 3.45 nM.

The compound `C[C@@H]1CN(CCCn2c3ccccc3c3ccccc32)C[C@H](C)N1` [RIMCAZOLE] displayed a Ki in assay [3] of 97.7 nM. Against the preceding compound, the Ki is about 28-fold higher.

With `CCCN(CCC)CCc1ccc(OC)c(OCCc2ccccc2)c1`, the inhibitory constant (Ki) is above 10000 nM in assay [2] and 3620 nM in assay [3].

Consider `CC(=O)O[C@@H](Cc1ccccc1)CN1CCN(CCCN(c2ccc(F)cc2)c2ccc(F)cc2)CC1`, for which the inhibitory constant (Ki) came to 75 nM in assay [1], 835 nM in assay [2] and 21.7 nM in assay [3].
